# A selection: hits, their analogues and other compounds. The true share with any hit is near 4.1%.
# KCNK3 block: human KCNK3 channel inhibition, primary screen | AID 602410 | hit rate 0.84% among 340,000 | B-score at 10 µM | CHO-KCNK3 thallium flux, FluxOR fluorescence; active compounds read low;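 active = B-score under library mean minus 4 SD, starting fluorescence ratio at most library mean plus 5 SD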;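 also: more negative B-score means stronger inhibition of thallium flux through KCNK3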
# KCNQ1 inh: human KCNQ1 channel inhibition; CHO-K1 KCNQ1, FluxOR thallium flux fluorescence; active compounds read high; B-score at 10 µM; hit rate 1.3% among 310,000; AID 2642;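 active = compounds whose thallium flux B-score, printed positive for inhibition, exceeds three library SD while starting fluorescence stays within three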;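 also: channel opened by potassium depolarization with thallium stimulus after 20 min compound exposure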
# Target sequence (P51787 whole entry, looked up): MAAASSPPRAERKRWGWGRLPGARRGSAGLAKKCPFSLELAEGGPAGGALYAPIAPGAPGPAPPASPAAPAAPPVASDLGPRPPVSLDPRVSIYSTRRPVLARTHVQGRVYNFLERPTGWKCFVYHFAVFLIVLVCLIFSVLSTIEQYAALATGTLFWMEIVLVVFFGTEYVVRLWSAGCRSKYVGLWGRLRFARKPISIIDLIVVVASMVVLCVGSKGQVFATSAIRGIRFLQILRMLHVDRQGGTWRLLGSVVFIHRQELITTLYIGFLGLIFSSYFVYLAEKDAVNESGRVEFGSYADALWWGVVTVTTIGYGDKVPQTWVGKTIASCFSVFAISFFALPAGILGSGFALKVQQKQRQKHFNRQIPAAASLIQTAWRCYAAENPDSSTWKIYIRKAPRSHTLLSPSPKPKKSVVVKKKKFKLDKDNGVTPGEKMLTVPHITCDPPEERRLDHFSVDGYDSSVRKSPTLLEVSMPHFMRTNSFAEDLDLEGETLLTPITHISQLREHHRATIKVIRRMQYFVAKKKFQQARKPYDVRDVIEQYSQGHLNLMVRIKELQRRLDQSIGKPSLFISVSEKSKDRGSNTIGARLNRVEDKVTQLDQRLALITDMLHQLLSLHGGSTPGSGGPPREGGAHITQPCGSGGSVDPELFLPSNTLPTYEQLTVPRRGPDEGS
# KCC2 mod: modulates chloride dependent transport by human KCC2 | KCC2 cells, thallium flux FluoZin-2 fluorescence | hit rate 2.2% among 190,000 | AID 1456 | B-score of Tl+ flux slope (higher = more flux/activation; lower = inhibition) at 10 µM;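 active = thallium flux slope and its plate-corrected score both differing from the plate sample mean at a set confidence after two filtering rounds, in either direction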;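 also: slope of fluorescence scaled to starting intensity during 10 to 20 s after thallium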
# hERG rescue: compounds protecting human hERG from proarrhythmic drug block | Q12809 | CHO-hERG, FluxOR thallium flux, dofetilide IC70 present | activation (rescue from dofetilide block), less the hit threshold, % at 10 µM | hit rate 0.51% among 310,000;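 active = activation above the mean of controls blocked by dofetilide plus 5 SD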;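 also: thallium influx through hERG after potassium depolarization seen as dye fluorescence rise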
# KCNK9 block: human KCNK9 channel inhibition. hit rate 1.2% among 310,000. HEK293 KCNK9, FluxOR thallium flux fluorescence; active compounds read low. B-score at 10 µM. Q9NPC2;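 active = ratio B-score over 3 SD below the library mean, with starting fluorescence within 5 SD of its mean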;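 also: negative B-score means less thallium flux so channel inhibition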
# KCNQ1 pot: potentiates or activates the human KCNQ1 potassium channel; CHO-K1 KCNQ1, thallium flux FluxOR fluorescence; active compounds read high; P51787; B-score at 10 µM; hit rate 0.35% among 310,000;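 active = fluorescence ratio B-score, a plate-corrected score, at least three library SD, with initial intensity B-score within 5 SD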
#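 Assay system: stable KCNQ1 CHO-K1 line; medium: assay buffer, equal DMSO in all wells; timing: 90 min dye loading and 20 min compound exposure, both at room temperature; technique: kinetic FluxOR thallium fluorescence, 10-s 1-Hz baseline, 110-s post-stimulus read; read-out basis: B score of baseline-normalized fluorescence ratio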
# KCNQ1 inh valid: reconfirmed blocker of the human KCNQ1 potassium channel; shares compounds with KCNQ1 inh; KCNQ1 cell line, FluxOR thallium flux fluorescence; inhibition, % at 10 µM; hit rate 93% among 1,600;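 active = primary screen active, with duplicate mean exceeding buffer control mean plus 3 SD of buffer wells, cut at about 28% in these data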;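 also: 0% = buffer control ratio and 100% = XE991 inhibitor control ratio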
# CHO Tl flux: counter-screen for KCNQ1 inhibitors: effect in parental CHO cells | parental CHO-K1, FluxOR thallium flux fluorescence ratio; active compounds read low; zero means no signal rise above baseline | shares compounds with KCNQ1 inh | hit rate 21% among 1,600 | fluorescence ratio (Tl flux) at 10 µM;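 active = mean of duplicate thallium-flux fluorescence ratios in parental host cells more than 5 SD below the buffer control mean, cut at about 0.38 in these data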;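 also: ratio is peak minus minimum fluorescence divided by baseline fluorescence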
# KCNQ1 ephys val: confirmation of human KCNQ1 potassium channel inhibitors by electrophysiology; shares compounds with KCNQ1 inh; KCNQ1-CHO cells, automated patch clamp current; calls only at 10 µM; hit rate 20% among 490;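 active = KCNQ1 current drop exceeding 3 SD of negative control wells, seen in both duplicate runs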;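 also: steady state current during a 2 s step from -80 to +40 mV; negative values mean current inhibition and positive values mean potentiation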
# KCNQ2 inh: KCNQ1 inhibitor that also blocks rat KCNQ2 channel. hit rate 71% among 1,600. shares compounds with KCNQ1 inh. inhibition, % at 10 µM. AID 651746. KCNQ2 cells, FluxOR thallium flux fluorescence;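 active = mean percent inhibition of the KCNQ2 thallium signal more than 5 SD above the buffer-only control wells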;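 also: KCNQ2 expressed in CHO cells; 0% = buffer control wells and 100% = XE-991 inhibitor control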
# KCNQ1 KCNE1 spec: KCNQ1 inhibitor that also blocks human KCNQ1/KCNE1 channel; shares compounds with KCNQ1 inh; KCNQ1/KCNE1 cells, FluxOR thallium flux fluorescence; inhibition, % at 10 µM; hit rate 77% among 1,600; AID 652147;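 active = mean percent inhibition of duplicate wells above the buffer-only control mean plus 3 SD of those controls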;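 also: 0% = buffer only wells and 100% = XE-991 inhibitor control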
# Active calls of the source: *; i = inactive; / = no result shown; + = active, no number.
SMILES,KCNK3 block,KCNQ1 inh,KCC2 mod,hERG rescue,KCNK9 block,KCNQ1 pot,KCNQ1 inh valid,CHO Tl flux,KCNQ2 inh,KCNQ1 KCNE1 spec,others
COc1ccccc1C1c2[nH]c3ccccc3c2C[C@H]2C(=O)N(C3CCN(Cc4ccccc4)CC3)CC(=O)N12 (stereo partly drawn),i,i,/,-11,i,i,/,/,/,/,
CC(C)COC(=O)NCCOC(=O)Nc1cccc(Cl)c1,i,8*,0.33,-13,i,i,124*,0.46,113%*,91%*,KCNQ1 ephys val=+
CCC(ONc1ccccc1C(F)(F)F)(C(=O)NN(C)C)c1ccccc1 (stereo not drawn),i,/,/,/,/,/,/,/,/,/,
O=C(CN(C(=O)CCC(=O)Nc1ccccn1)c1cccc(F)c1)NCc1ccco1,i,i,/,-5,i,i,/,/,/,/,
Cc1onc(-c2ccccc2)c1CNC(=O)Nc1cccc(Cl)c1,i,7*,/,-12,i,i,76*,0.5,74%*,79%*,
O=C(C=Cc1ccccc1)c1cc(Br)ccc1O,i,/,/,/,/,/,/,/,/,/,
COc1cccc(C2CC(c3cccs3)=NN2C(=O)CSc2nc3c(cnn3-c3ccc(F)cc3)c(=O)[nH]2)c1OC (stereo not drawn),i,15*,-1.9,-7,i,i,116*,0.42,71%*,85%*,KCNQ1 ephys val=i
COc1cccc(Nc2nc(NCC3CCCO3)c3ccccc3n2)c1 (stereo not drawn),i,6*,-1.1,-30,i,i,82*,0.46,105%*,152%*,
CCOc1ccc(NC(=S)NCc2ccc3c(c2)OCO3)cc1,i,6*,0.31,-8,i,i,40*,0.43,96%*,38%*,
Cc1ccc(S(=O)(=O)CCC(=O)N(Cc2nnc(-c3ccc(Cl)cc3)o2)C2CC2)cc1,i,/,/,/,/,/,/,/,/,/,
CC1CCCN(S(=O)(=O)c2ccc3[nH]c4c(c3c2)CCCC4)C1 (stereo not drawn),i,12*,/,-5,i,i,104*,0.43,99%*,130%*,KCNQ1 ephys val=i
O=C(NC1CCCCC1)C(c1ccco1)N(Cc1ccco1)C(=O)c1ccco1 (stereo not drawn),i,7*,-0.13,-7,i,i,96*,0.41,70%*,112%*,KCNQ1 ephys val=+
O=C1c2ccccc2C(=O)N1CSc1nnc2c3ccccc3n(CCc3ccccc3)c2n1,i,6*,-1.3,-13,i,i,42*,0.5,78%*,i,
CC(OC(=O)[C@@H](NC(=O)OCc1ccccc1)C(C)C)C(=O)Nc1ccc(N2CCOCC2)cc1 (stereo partly drawn),i,/,/,/,/,/,/,/,/,/,
Cc1ccc(S(=O)(=O)N2CCN(S(=O)(=O)c3ccccc3Br)C2=O)cc1,i,/,/,/,/,/,/,/,/,/,
O=C(CSc1nc2ccccc2nc1N1CCCC1)Nc1ccc(Cl)cc1,i,i,/,-12,i,i,/,/,/,/,
CCCN(Cc1nc2cc(Cl)ccc2c(=O)[nH]1)C(=O)c1ccc(S(=O)(=O)N2CCCC2)cc1,i,/,/,/,/,/,/,/,/,/,
Cc1ccc(C2(c3ccccc3)NC(=O)N(CC(=O)NCc3ccccc3)C2=O)cc1C (stereo not drawn),i,/,/,/,/,/,/,/,/,/,
CCCNC(=S)N1CCC(C(=O)c2ccc(F)cc2)CC1,i,i,/,-11,i,i,/,/,/,/,
Cn1c(=O)c2c(O)c(Cc3ccccc3)c(=O)[nH]c2n(C)c1=O,i,i,1,-5,i,i,/,/,/,/,
Cc1cccc(C(=O)NC(=S)NCc2ccccc2)c1,i,i,/,0,i,i,/,/,/,/,
CSc1nnc(C)c(/C=C/Nc2ccc(Cl)cc2)n1,i,11*,-1.9,-1,i,i,48*,0.43,i,88%*,
O=C(c1ccco1)N1CCN(c2ncnc3scc(-c4ccccc4)c23)CC1,i,i,/,-10,i,i,/,/,/,/,
CCOC(=O)c1c(C)[nH]c(C)c1C(=O)CSc1nc2ccccc2c(=O)n1-c1ccc(C)cc1,i,6*,-1.2,-8,i,i,58*,0.5,i,58%*,
O=[N+]([O-])c1ccc2nc(SCc3ccccc3Cl)sc2c1,i,15*,/,-20,i,i,106*,0.42,117%*,116%*,KCNQ1 ephys val=i
SMILES,KCNK3 block,KCNQ1 inh,KCC2 mod,hERG rescue,KCNK9 block,KCNQ1 pot,KCNQ1 inh valid,CHO Tl flux,KCNQ2 inh,KCNQ1 KCNE1 spec,others
Cc1cc(/C=C2/SC(=S)N(c3ccc([N+](=O)[O-])cc3)C2=O)c(C)n1-c1cccnc1,i,16*,0.97,-9,i,i,124*,0.47,75%*,102%*,KCNQ1 ephys val=i
O=S(=O)(c1ccccc1)c1nc(Nc2cccc(O)c2)sc1Cl,i,7*,-0.87,-34,i,i,94*,0.38,78%*,44%*,KCNQ1 ephys val=i
Cc1ccc(NC(=O)NC2(C(=O)NCc3ccccc3)CCCCC2)cc1,i,i,-1.4,-9,i,i,/,/,/,/,
O=C(NCc1ccco1)c1ccccc1F,i,i,0.44,-20,i,i,/,/,/,/,
CCOC(=O)c1ccc(CC(=O)c2ccc(O)cc2O)o1,i,i,-1,-7,i,i,/,/,/,/,
CCCCn1c(N)c(S(=O)(=O)c2ccc(C)cc2)c2nc3ccccc3nc21,i,14*,-1,-8,i,i,88*,0.38*,71%*,93%*,
O=C(Nc1ccccc1N1CCCCC1)c1ccccc1F,i,6*,/,-7,i,i,102*,0.37*,76%*,144%*,
COc1ccc(NC(=O)c2sc3ncnc(N4CCN(c5ccccn5)CC4)c3c2C)cc1Cl,i,8*,/,-19,i,i,80*,0.4,97%*,108%*,
COCc1cc(Sc2ccc(Cl)cc2)nc(C)n1,i,i,0.61,-10,i,i,/,/,/,/,
CCOc1ccc(N(CC(=O)NC2CC3CCC2C3)S(=O)(=O)c2ccc(C)cc2)cc1 (stereo not drawn),i,8*,/,-8,i,i,100*,0.46,94%*,100%*,KCNQ1 ephys val=+
Nn1c(SCC(=O)Nc2ccc(N3CCOCC3)cc2)nnc1-c1ccccc1F,i,/,/,/,/,/,/,/,/,/,
CCOc1ccc(N(CC(=O)NC2CC3CCC2C3)S(=O)(=O)c2ccccc2)cc1 (stereo not drawn),i,i,/,-3,i,i,/,/,/,/,
COC(=O)C1C=CC(OC2OC(COC(C)=O)C(OC(C)=O)C(OC(C)=O)C2OC(C)=O)n2c(=O)n(-c3ccccc3)c(=O)n21 (stereo not drawn),i,/,/,/,/,/,/,/,/,/,
CN(C)S(=O)(=O)c1ccc(Cl)c(NC(=O)CSc2nc3ccccc3c(=O)n2CCCN2CCOCC2)c1,i,i,-0.061,-13,i,i,/,/,/,/,
